Assay results gathered from unrelated publications.
Protocols differ between the studies behind these lines.
Target: Glycogen synthase kinase-3 beta (GSK3B, Homo sapiens, UniProt P49841)
Technique: competition with immobilised ligand

`Nc1ncc2c(n1)-c1c([nH]c3ccc(C#CC4CC4)cc13)CCCC2` has a remaining binding of 98% (binding; 1 µM).
`C[C@@H]1CN(c2ccc3ncc(-c4ccc5[nH]nc(C6CC6)c5c4)n3n2)C[C@H](C)O1` has a remaining binding of 74% (binding; 0.5 µM).
The remaining binding of `COc1cnc(Nc2cccc(S(N)(=O)=O)c2)nc1N1CCN(c2ccccc2)CC1` is reported as 97% (binding; 1 µM).
`Cc1cnc(Nc2ccc(C(=O)N3CCC(N4CCCC4)CC3)cc2)nc1-c1cc2ccccc2s1` has a remaining binding of 51% (binding; 1 µM).
The remaining binding of `F[C@@H]1CCN(c2nccc(-c3cnn4ncccc34)n2)C1` is reported as 75% (binding; 1 µM).
The remaining binding of `CN(C)C(=O)Cn1cc(-c2nc(C3(c4ccc(-c5cnc(N)nc5)cc4)CC3)no2)cn1` is reported as 81% (cell-free assay; 1 µM).
With `O=C(c1ccc(Nc2ncc(Cl)c(-c3ccc(Cl)s3)n2)cc1)N1CCC(N2CCCC2)CC1` the remaining binding was 60% (binding; 1 µM).
`O=C(Nc1c[nH]nc1C(=O)NC1CCNCC1)c1cc(F)cc(F)c1` has a remaining binding of 0.5% (binding; 1 µM).
The remaining binding of `Cc1cc(NC(=O)c2cccc(S(F)(F)(F)(F)F)c2)cc(-n2ccn3nc(-c4cccnc4)cc23)c1` is reported as 85.4% (cell-free assay; 1 µM).
`CCN1CCN(Cc2ccc(C(=O)Nc3ccc(C)c(Oc4ccc5c(c4)CC(=O)N5)c3)cc2C(F)(F)F)CC1` gave a remaining binding of 100% (binding; 1 µM).
`c1cncc(-c2cccc(Nc3nccc(NC4CCCCC4)n3)c2)c1` gave a remaining binding of 89% (binding; 10 µM).
`Cc1nc(Cc2cccc(C(F)(F)F)c2)sc1-c1ccc(C(N)=O)nc1` has a remaining binding of 100% (cell-free assay; 1 µM).
`C=CC(=O)N1CCC(C(=O)NCC(=O)N2CCN(c3nc(-c4cnc(N)nc4C(F)F)nc(N4CCOCC4)n3)CC2)CC1` gave a remaining binding of 74% (binding; 1 µM).
`Cn1nc(C(=O)NCc2ccc(C(=O)O)cc2)cc1-c1ccc2[nH]ccc2c1` has a remaining binding of 78% (cell-free assay; 0.1 µM).
The remaining binding of `C[C@H]1CCN(c2nccc(-c3cnn4ncccc34)n2)C1` is reported as 98% (binding; 1 µM).
With `N#Cc1ccc(Nc2ccc3[nH]c(=O)[nH]c3c2)c(Cl)c1` the remaining binding was 96% (cell-free assay; 1 µM).
The remaining binding of `O=C(c1ccc(Nc2nccc(-c3cc4ccccc4s3)n2)cc1)N1CCC(N2CCCC2)CC1` is reported as 95% (binding; 1 µM).
With `C[C@H](c1ccnc(Nc2nc3ccc(-c4cc(N(C)C)ncn4)cc3[nH]2)c1)N1CCN(C(=O)CC(F)(F)F)CC1` the remaining binding was 100% (cell-free assay; 0.1 µM).
For `CNC(=O)[C@@H]1CC[C@@H](n2c(-c3ccc4cnccc4c3)nc3ccc(C(=O)NCc4cccc(C(N)=O)c4)cc32)C1`, the remaining binding was 95% (binding; 1 µM).
